“Also recorded” adds a separate entry of the source. Where two headings read alike, the source gives them in different places.
What was measured:
platelet function [1] = settings: ref Bentur et al (submitted), cited from earlier work
platelet function [2] = settings: cited from earlier work
platelet aggregation = settings: cited from earlier work
platelet function [3] = format: in vivo, human; settings: 15 minutes post dose
Method in brief: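 Patients with STEMI were given one subcutaneous upper-arm injection before pPCI at 0.075, 0.090 or 0.110 mg/kg. Whole blood in 3.2% citrate was sampled pre-dose and at 15, 30, 45, 60, 90, 120 and 180 min, plus 240 min for cohorts 2–3. It was read on the VerifyNow P2Y12 iso-TRAP channel (3-4 μM iso-TRAP) as percent inhibition.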

platelet function [4] = experiment: VerifyNow Base channel; format: in vivo, human; settings: for Base channel inhibition of platelet function, mean (min-max): 15 minutes post dose
Method in brief: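 STEMI patients received a single subcutaneous dose in the upper arm before pPCI (0.075, 0.090 or 0.110 mg/kg cohorts). Citrated (3.2%) whole blood was drawn pre-dose and at 15–180 min, plus 240 min for cohorts 2–3. It was tested in the VerifyNow P2Y12 cartridge Base channel (20 μM iso-TRAP plus PAR-4 activator) as percent inhibition. Time to 50% return of platelet function was also derived.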

[5] = Whole blood pharmacokinetics of RUC-4 in STEMI patients; format: in vivo, human; settings: for maximum blood concentration (Cmax), mean±SD / tmax, median [min-max]: whole blood
Safety and tolerability = format: in vivo, human
[6] = format: in vivo, human
Method in brief: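 STEMI patients in three cohorts received one weight-adjusted subcutaneous injection in the outer upper arm before pPCI, at 0.075, 0.090 or 0.110 mg/kg. Platelet counts were taken pre-dose and at 1, 24 and 72 h post dose. Other blood counts and kidney and liver function analytes were also monitored for tolerability.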

platelet function [7] = settings: Phase 1, sc; cited from earlier work
[8] = Phase 1, healthy subjects and stable CAD patients on aspirin; cited from earlier work
[9] = even at peak levels of ticagrelor achieved in vivo, ref Bentur et al (submitted)

CCCSc1nc(N[C@@H]2C[C@H]2c2ccc(F)c(F)c2)c2nnn([C@@H]3C[C@H](OCCO)[C@@H](O)[C@H]3O)c2n1 [ticagrelor]
inhibition of the iso-TRAP assay (platelet function [1]; at peak levels of ticagrelor achieved in vivo): about 20% | effect on the Base channel assay (platelet function [2]; [9]): not affected

CCCCOC(=O)N1CCN(C(=O)[C@H](CP(=O)(O)O)NC(=O)c2cc(N3CC[C@H](OC)C3)nc(-c3ccccc3)n2)CC1 [Selatogrel, selatogrel]
effect on the VerifyNow P2Y12 assay (platelet aggregation; single sc dose prior to PCI, patients with MI): inhibited | duration of effects (platelet aggregation; single sc dose): at least eight hours

CC(=O)Oc1cc2c(s1)CCN(C(C(=O)C1CC1)c1ccccc1F)C2 (centres unmarked) [prasugrel]
effect on the Base channel assay (platelet function [2]; doses that cause near-complete inhibition of the P2Y12 assay): do not inhibit

NCC(=O)Nc1cncc(-c2nn3c(=O)cc(N4CCNCC4)nc3s2)c1 [RUC-4]
inhibition of platelet function, iso-TRAP assay, mean (min-max) (platelet function [3]; 0.075 mg/kg sc): 77.5% [65.7%-90.6%] | patients with high-grade (≥77%) inhibition of the VerifyNow iso-TRAP assay (platelet function [3]; 0.075 mg/kg sc): 3/8 | inhibition of platelet function, iso-TRAP assay, mean (min-max) (platelet function [3]; 0.090 mg/kg sc): 87.5% [73.8%-93.1%] | patients with high-grade (≥77%) inhibition of the VerifyNow iso-TRAP assay (platelet function [3]; 0.090 mg/kg sc): 7/8 | inhibition of platelet function, iso-TRAP assay, mean (min-max) (platelet function [3]; 0.110 mg/kg sc): 91.7% [76.4%-99.3%] | patients with high-grade (≥77%) inhibition of the VerifyNow iso-TRAP assay (platelet function [3]; 0.110 mg/kg sc): 7/8 | Base channel inhibition of platelet function, mean (min-max) (platelet function [4]; 0.075 mg/kg sc): 86.0% (74.2%-97.7%) | Base channel inhibition of platelet function, mean (min-max) (platelet function [4]; 0.090 mg/kg sc): 92.3% (86.8%-97.1%) | Base channel inhibition of platelet function, mean (min-max) (platelet function [4]; 0.110 mg/kg sc): 93.0% (81.9%-98.6%) | inhibition of the Base channel assay, on average (platelet function [4]; within 15 minutes, sc, all cohorts): more than 90% | time at which maximum whole blood concentrations were reached, mean ([5]; post dose, all cohorts): 20 min | maximum blood concentration (Cmax), mean±SD ([5]; 0.075 mg/kg sc): 96.7 ± 26.0 ng/mL | tmax, median [min-max] ([5]; 0.075 mg/kg sc): 15 [15-16] minutes | maximum blood concentration (Cmax), mean±SD ([5]; 0.090 mg/kg sc): 152.4 ± 114.0 ng/mL | tmax, median [min-max] ([5]; 0.090 mg/kg sc): 15 [14-45] minutes | maximum blood concentration (Cmax), mean±SD ([5]; 0.110 mg/kg sc): 129.8 ± 23.3 ng/mL | tmax, median [min-max] ([5]; 0.110 mg/kg sc): 15 [13-45] minutes | Number of patients with AEs with fatal outcome/death (Safety and tolerability; 0.075 mg/kg sc): 0 (0%) n/N (%) | Number of patients with AEs with fatal outcome/death (Safety and tolerability; 0.090 mg/kg sc): 0 (0%) n/N (%) | Number of patients with AEs with fatal outcome/death (Safety and tolerability; 0.110 mg/kg sc): 0 (0%) n/N (%) | AEs of special interest: Injection site bruising (Safety and tolerability; Total, all doses): 11 (41%) n/N (%) | AEs of special interest: Injection site reaction (Safety and tolerability; Total, all doses): 1 (4%) n/N (%) | AEs of special interest: Mild access-site bleeding (Safety and tolerability; Total, all doses): 6 (22%) n/N (%) | AEs of special interest: Severe access-site bleeding (Safety and tolerability; Total, all doses): 2 n/N (%) | Bleeding according to BARC classification: 1 (Safety and tolerability; Total, all doses): 13 n/N (%) | Number of patients with AEs with fatal outcome/death (Safety and tolerability; Total, all doses): 0 (0%) n/N (%) | most common AEs (injection site bruising, access-site haematoma or bruising) rated as grade 1 (Safety and tolerability; safety cohort, all doses): 11/16 | bruising at the RUC-4 injection site (Safety and tolerability; safety cohort, all doses, n=27): 41% | vascular access-site haematoma or bruising (Safety and tolerability; safety cohort, all doses, n=27): 30% | Haemoglobin (mean, SD) ([6]; 24 hours post dose, Cohort 1 (0.075 mg/kg), pre-dose 14.04 (0.95)): 13.82 (2.15) g/dL | Platelet count (mean, SD) ([6]; 24 hours post dose, Cohort 1 (0.075 mg/kg), pre-dose 226.38 (44.59)): 211.13 (36.22) 109/L | Haemoglobin (mean, SD) ([6]; 24 hours post dose, Cohort 2 (0.090 mg/kg), pre-dose 13.68 (1.17)): 13.93 (1.46) g/dL | Platelet count (mean, SD) ([6]; 24 hours post dose, Cohort 2 (0.090 mg/kg), pre-dose 294.44 (74.60)): 273.00 (71.72) 109/L | Haemoglobin (mean, SD) ([6]; 24 hours post dose, Cohort 3 (0.110 mg/kg), pre-dose 14.31 (1.31)): 13.29 (2.11) g/dL | Platelet count (mean, SD) ([6]; 24 hours post dose, Cohort 3 (0.110 mg/kg), pre-dose 283.44 (60.85)): 238.13 (46.07) 109/L | Haemoglobin (mean, SD) ([6]; 72 hours post dose /discharge, Cohort 1 (0.075 mg/kg), pre-dose 14.04 (0.95)): 14.10 (2.13) g/dL | Platelet count (mean, SD) ([6]; 72 hours post dose /discharge, Cohort 1 (0.075 mg/kg), pre-dose 226.38 (44.59)): 214.88 (49.28) 109/L | Haemoglobin (mean, SD) ([6]; 72 hours post dose /discharge, Cohort 2 (0.090 mg/kg), pre-dose 13.68 (1.17)): 13.96 (1.14) g/dL | Platelet count (mean, SD) ([6]; 72 hours post dose /discharge, Cohort 2 (0.090 mg/kg), pre-dose 294.44 (74.60)): 281.67 (79.81) 109/L | Haemoglobin (mean, SD) ([6]; 72 hours post dose /discharge, Cohort 3 (0.110 mg/kg), pre-dose 14.31 (1.31)): 13.75 (2.24) g/dL | Platelet count (mean, SD) ([6]; 72 hours post dose /discharge, Cohort 3 (0.110 mg/kg), pre-dose 283.44 (60.85)): 229.00 (47.76) 109/L | changes in blood counts, or in kidney or liver function analytes ([6]; all cohorts): no clinically meaningful changes | thrombocytopaenia ([6]; first 72 hours post dose, all patients): No thrombocytopaenia; also recorded: None of the patients included in the study developed thrombocytopaenia; also recorded: did not produce thrombocytopaenia | return of platelet function (platelet function [7]): within two hours | time to high-grade inhibition of platelet function (LTA, 20 μM ADP) (platelet function [7]): ≤ 15 min | dose up to which RUC-4 was well tolerated [8]: up to 0.075 mg/kg

CC(=O)Oc1ccccc1C(=O)O [aspirin]
effect on the iso-TRAP assay (platelet function [1]; Supplementary Appendix 2): not affected | effect on the Base channel assay (platelet function [2]; [9]): not affected

Reference: article PMC9464482 (EuroIntervention : journal of EuroPCR in collaboration with …, 2021)
